Measurements published in ChEMBL document CHEMBL4334447, “Discovery of 4-Aminoquinoline-3-carboxamide Derivatives as Potent Reversible Bruton's Tyrosine Kinase Inhibitors for the Treatment of Rheumatoid Arthritis” (J Med Chem, 2019).
Converted amounts (≈) assume the structure as drawn.

Assays:
[1] = Kinetic aqueous solubility of the compound in pH 7.4 phosphate buffered saline incubated for 24 hrs under shaking condition by HPLC analysis; format: physicochemical; conditions: read-out: Kinetic_solubility
Procedure, shortened: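 Dry powder shaken 24 h at 25 °C in 0.1 M phosphate buffer, pH 7.4, then filtered through a 0.45 µm membrane. Concentration determined by HPLC against a standard of the compound in DMSO. Mean of three separate assays in triplicate.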

[2] = biological target: Tyrosine-protein kinase BTK (Homo sapiens, UniProt Q06187); experiment: Reversible inhibition of FAM-labeled peptide binding to full-length human N-terminal GST-tagged BTK (2 to 659 residues) expressed in baculovirus infected Sf21 insect cells at preincubated for 10 mins followed by FAM-labeled peptide addition and measured by off-chip mobility shift assay
Tyrosine-protein kinase BTK, sequence (Q06187 whole entry, the tested form may be a part): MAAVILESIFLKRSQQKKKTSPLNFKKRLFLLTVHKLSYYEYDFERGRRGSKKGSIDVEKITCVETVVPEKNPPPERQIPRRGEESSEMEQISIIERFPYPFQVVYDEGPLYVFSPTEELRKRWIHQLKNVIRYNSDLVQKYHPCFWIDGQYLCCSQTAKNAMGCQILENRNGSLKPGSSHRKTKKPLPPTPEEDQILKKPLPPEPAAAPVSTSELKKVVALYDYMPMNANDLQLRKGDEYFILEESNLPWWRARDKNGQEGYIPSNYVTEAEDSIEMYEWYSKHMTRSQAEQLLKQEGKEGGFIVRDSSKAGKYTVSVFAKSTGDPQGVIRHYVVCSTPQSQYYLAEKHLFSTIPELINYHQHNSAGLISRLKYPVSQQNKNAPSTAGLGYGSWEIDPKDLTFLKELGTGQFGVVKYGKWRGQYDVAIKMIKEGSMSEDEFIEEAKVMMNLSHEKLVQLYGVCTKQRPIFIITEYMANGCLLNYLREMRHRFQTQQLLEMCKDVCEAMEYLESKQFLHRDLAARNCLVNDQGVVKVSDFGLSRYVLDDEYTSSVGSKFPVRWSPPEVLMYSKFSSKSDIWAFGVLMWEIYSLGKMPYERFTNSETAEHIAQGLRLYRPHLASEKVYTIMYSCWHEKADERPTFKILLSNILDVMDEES

[3] = Toxicity in complete freund's adjuvant-induced DBA/1 mouse arthritis model assessed as effect on appetite at 0.2 mg/kg, po qd administered starting from 29 day post-CFA challenge and measured on day 29, 33, 36, 40 and 43; format: organism-based; conditions: in vivo, 696 h
Procedure, shortened: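 CIA in male DBA/1 mice: intradermal bovine type II collagen in CFA on day 0, collagen II in IFA boost on day 20. Randomized on day 29 and given oral doses once daily (n=6 per group) alongside vehicle and naive groups. Body weights recorded over the study days.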

solubility kinetic at 24 h [1] [µg/mL] | IC50 [2] [nM] | Structure (SMILES) | Activity [3]
10.5 (≈ 33.1 µM) | 72.8 | Cc1cc2cn[nH]c2cc1-c1cccc2c(N)c(C(N)=O)cnc12 | –
– | – | C[C@@H]1C[C@H]2[C@@H]3CCC4=CC(=O)C=C[C@]4(C)[C@@]3(F)[C@@H](O)C[C@]2(C)[C@@]1(O)C(=O)CO [DEXAMETHASONE] | Toxic
